This is an account of results in ChEMBL document CHEMBL2016458, “Design and optimization of quinazoline derivatives as melanin concentrating hormone receptor 1 (MCHR1) antagonists” (Bioorg Med Chem Lett, 2012).

The target of data set [1] is T1, Melanin-concentrating hormone receptor 1 (Homo sapiens, UniProt Q99705). Nature of the data set: Antagonist activity at human MCHR1 expressed in CHO-K1 cells assessed as inhibition of MCH peptide mediated response measuring [3H]inositol phosphate production by IP3-SPA-YSI assay. It is filed as functional, cell-based.
T1 sequence (Q99705 whole entry): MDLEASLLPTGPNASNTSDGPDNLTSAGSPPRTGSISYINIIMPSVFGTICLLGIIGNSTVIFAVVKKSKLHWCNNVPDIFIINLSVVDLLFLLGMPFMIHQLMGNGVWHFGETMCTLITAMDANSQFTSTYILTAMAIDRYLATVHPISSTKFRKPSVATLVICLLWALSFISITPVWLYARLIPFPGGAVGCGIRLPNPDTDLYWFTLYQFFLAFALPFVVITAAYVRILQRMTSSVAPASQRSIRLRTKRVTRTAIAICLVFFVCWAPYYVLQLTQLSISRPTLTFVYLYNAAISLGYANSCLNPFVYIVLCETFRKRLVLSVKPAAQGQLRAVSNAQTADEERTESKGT
The target in data set [2] is T1, Melanin-concentrating hormone receptor 1. The experiment in a line: biochemical. It is filed as cell-based, CHO-K1.
Data set [3] is described as follows: Metabolic stability in human liver microsomes assessed as compound remaining at 10 uM after 30 mins by HPLC analysis. To be noted: read-out: Stability. In kind it is ADME, Microsome. The method in brief:
(§1)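 Compound at 10 µM was incubated with 1 mg/ml mouse or pooled human liver microsomes in 0.1 M phosphate buffer, pH 7.4. Reaction was started with NADPH and run 30 min at 37 °C. Result is % parent remaining.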
(In general: Microsomes from liver hold many membrane-bound enzymes, among them those of drug oxidation.)

Data set [4] can be described thus: Solubility of the compound in 5% DMSO and 95% PBS after overnight incubation using plate shaker. In kind it is physicochemical. The method in brief:
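A 10 mM DMSO stock was diluted into PBS to a final 500 µM (5% DMSO). The mix was left to precipitate overnight at RT on a plate shaker, then centrifuged. Supernatant absorbance was read at 260, 280 and 620 nm. Solubility is the absorbance ratio of PBS supernatant to an acetonitrile reference (100 and 500 µM). The 620 nm reading was used to exclude visible contamination.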

Data set [5] is described as follows: Metabolic stability in mouse liver microsomes assessed as compound remaining at 10 uM after 30 mins by HPLC analysis. It is filed as ADME, Microsome. The conditions noted are these: read-out: Stability. The method in brief: as §1
Setting [6] is: 5% DMSO and 95% PBS, read-out: solubility.

In brackets after ≈: the same amount, converted by molar mass.

Usually IC50 stands for the concentration that gives 50% inhibition. Usually solubility stands for the dissolved amount per volume that the medium holds.

As for `Cc1nc(N2CCC(O)CC2)nc2ccc(NC(=O)C(C)(C)Oc3ccc(Cl)cc3)cc12`, the IC50 in data set [1] and in data set [2] was over 10000 nM each time.
For the compound `Cc1nc(N2CCC(NC(=O)C(C)C)CC2)nc2ccc(NC(=O)COc3ccc(Cl)cc3)cc12`, the IC50 amounted to 54 nM in data set [1] and 15 nM in data set [2]. In addition, the remaining at 0.5 h, 10 µM in data set [3] amounted to 23%; in data set [5], 9%. In data set [4] (setting [6]), the solubility came out at 205 µM (≈ 102 µg/mL).
As for `Cc1nc(N2CCN(C(=O)C3CCC3)CC2)nc2ccc(NC(=O)COc3ccc(Cl)cc3)cc12`, the figures for the IC50 in data set [1] and in data set [2] were 158 nM and 325 nM, respectively.
`Cc1nc(N2CCC(N3CCCC3)CC2)nc2ccc(NC(=O)COc3ccc(OC(F)(F)F)cc3)cc12`: the IC50 in data set [1] was 120 nM; in data set [2], 31 nM.
For `COC1CCN(c2nc(C)c3cc(NC(=O)COc4ccc(Cl)cc4)ccc3n2)CC1`, the figures for the IC50 in data set [1] and in data set [2] were 181 nM and 213 nM, respectively.
Regarding `Cc1nc(N2CCC(N3CCCC3)CC2)nc2ccc(NC(=O)C(C)(C)Oc3ccc(Cl)cc3)cc12`, the IC50 in data set [1] and in data set [2] was over 10000 nM each time.
For the compound `Cc1nc(N2CCC(O)(C3CCCCC3)CC2)nc2ccc(NC(=O)COc3ccc(OC(F)(F)F)cc3)cc12`, the IC50 came to 156 nM in data set [1] and 327 nM in data set [2].
In the case of `Cc1nc(N2CCN(C(=O)c3ccccc3)CC2)nc2ccc(NC(=O)COc3ccc(Cl)cc3)cc12`, the IC50 in data set [1] is over 10000 nM; in data set [2] it was 7300 nM.
In the case of `CCN1CCN(c2nc(C)c3cc(NC(=O)COc4ccc(Cl)cc4)ccc3n2)CC1`, in data set [2], the midpoint of inhibition, the IC50, lay at 690 nM.
For the compound `Cc1nc(N2CCC(N)CC2)nc2ccc(NC(=O)COc3ccc(Cl)cc3)cc12`, the IC50 is 610 nM in data set [1] and 150 nM in data set [2].
`Cc1nc(N2CCN(C(=O)C(C)C)CC2)nc2ccc(NC(=O)COc3ccc(OC(F)(F)F)cc3)cc12`: the IC50 was determined as 33 nM in data set [1] and 36 nM in data set [2].
Consider `Cc1nc(N2CCN(C3CCOCC3)CC2)nc2ccc(NC(=O)COc3ccc(OC(F)(F)F)cc3)cc12`, for which the IC50 in data set [1] was determined as 31 nM; in data set [2] it was 7 nM.
For `Cc1nc(N2CCC(O)(c3ccc(F)cn3)CC2)nc2ccc(NC(=O)COc3ccc(OC(F)(F)F)cc3)cc12`, the figures for the IC50 in data set [1] and in data set [2] were 59 nM and 213 nM, respectively.
Consider `Cc1nc(N2CCC(O)(c3ccc(F)cc3)CC2)nc2ccc(NC(=O)COc3ccc(OC(F)(F)F)cc3)cc12`, for which the results for the IC50 in data set [1] and in data set [2] were 55 nM and 150 nM, respectively.
In the case of `Cc1nc(N2CCC(O)CC2)nc2ccc(NC(=O)COc3ccc(Cl)cc3)cc12`, the figures for the IC50 in data set [1] and in data set [2] were 163 nM and 150 nM, respectively.
Regarding `Cc1nc(N2CCC(C(=O)NC3CC3)CC2)nc2ccc(NC(=O)COc3ccc(OC(F)(F)F)cc3)cc12`, the IC50 in data set [1] worked out at 3 nM; in data set [2], 9 nM.
As to `Cc1nc(N2CCC(C(N)=O)CC2)nc2ccc(NC(=O)COc3ccc(OC(F)(F)F)cc3)cc12`, the IC50 in data set [1] stood at 32 nM; in data set [2], 23 nM.
Turning to `COCC(=O)N1CCN(c2nc(C)c3cc(NC(=O)COc4ccc(Cl)cc4)ccc3n2)CC1`, the IC50 in data set [1] was determined as 295 nM; in data set [2], 215 nM.
In the case of `Cc1nc(N2CCN(C3CCOCC3)CC2)nc2ccc(NC(=O)COc3ccc(Cl)cc3)cc12`, the IC50 turned out to be 115 nM in data set [1] and 45 nM in data set [2]. Also, the remaining at 0.5 h, 10 µM in data set [3] was found to be 39%; in data set [5] it was 1%. Further, the solubility in data set [4] (setting [6]) is 15 µM (≈ 7.44 µg/mL).
For `Cc1nc(N2CCN(C(=O)CC(C)C)CC2)nc2ccc(NC(=O)COc3ccc(Cl)cc3)cc12`, the values for the IC50 in data set [1] and in data set [2] were 160 nM and 141 nM, respectively.
On to `Cc1nc(N2CCN(C)CC2)nc2ccc(NC(=O)COc3ccc(Cl)cc3)cc12`, for which the IC50 turned out to be 3800 nM in data set [1] and 220 nM in data set [2].
For `Cc1nc(N2CCC(N)CC2)nc2ccc(NC(=O)COc3ccc(OC(F)(F)F)cc3)cc12` the same measures were 80 nM and 22 nM.
For the compound `CCC1(O)CCN(c2nc(C)c3cc(NC(=O)COc4ccc(OC(F)(F)F)cc4)ccc3n2)CC1`, the IC50 in data set [1] amounted to 59 nM; in data set [2], 116 nM.
Turning to `Cc1nc(N2CCC(O)(c3ccccc3)CC2)nc2ccc(NC(=O)COc3ccc(OC(F)(F)F)cc3)cc12`, the IC50 in data set [1] turned out to be 67 nM; in data set [2] it was 354 nM.
For the compound `CCC1(O)CCN(c2nc(C)c3cc(NC(=O)COc4ccc(Cl)cc4)ccc3n2)CC1`, the IC50 is 384 nM in data set [1] and 208 nM in data set [2].
Regarding `Cc1nc(N2CCN(C3CC3)CC2)nc2ccc(NC(=O)COc3ccc(Cl)cc3)cc12`, the figures for the IC50 in data set [1] and in data set [2] were 350 nM and 270 nM, respectively.
For `Cc1nc(N2CCN(C(=O)C3CCCCC3)CC2)nc2ccc(NC(=O)COc3ccc(Cl)cc3)cc12` the same measures were 1040 nM and 116 nM.
Regarding `Cc1nc(N2CCN(C(=O)C3CCCC3)CC2)nc2ccc(NC(=O)COc3ccc(Cl)cc3)cc12`, the figures for the IC50 in data set [1] and in data set [2] were 350 nM and 305 nM, respectively.
Regarding `Cc1nc(N2CCC(C)(O)CC2)nc2ccc(NC(=O)COc3ccc(Cl)cc3)cc12`, the IC50 in data set [1] stood at 827 nM; in data set [2] it was 237 nM.
Turning to `Cc1nc(N2CCC(C(=O)NC(C)C)CC2)nc2ccc(NC(=O)COc3ccc(OC(F)(F)F)cc3)cc12`, the 50% inhibitory concentration (IC50) in data set [1] came to 9 nM; in data set [2], 17 nM.
Turning to `Cc1nc(N2CCC(NC(=O)NC(C)C)CC2)nc2ccc(NC(=O)COc3ccc(Cl)cc3)cc12`, the IC50 in data set [1] was determined as 4 nM; in data set [2], 7 nM. Besides, in data set [4] (buffer), the solubility entry is “Insoluble”.
In the case of `Cc1nc(N2CCC(O)(c3cccc(F)c3)CC2)nc2ccc(NC(=O)COc3ccc(OC(F)(F)F)cc3)cc12`, the IC50 in data set [1] was 100 nM; in data set [2], 635 nM.
In the case of `Cc1nc(N2CCN(CC(C)(C)C)CC2)nc2ccc(NC(=O)COc3ccc(Cl)cc3)cc12`, the IC50 in data set [1] is 246 nM; in data set [2], 782 nM.
As for `Cc1nc(N2CCC(C(=O)N(C)C)CC2)nc2ccc(NC(=O)COc3ccc(OC(F)(F)F)cc3)cc12`, the results for the IC50 in data set [1] and in data set [2] were 18 nM and 47 nM, respectively.
As for `Cc1nc(N2CCN(C3CCCC3)CC2)nc2ccc(NC(=O)COc3ccc(Cl)cc3)cc12`, the IC50 worked out at 150 nM in data set [1] and 96 nM in data set [2].
In the case of `Cc1nc(N2CCN(C(=O)C3CC3)CC2)nc2ccc(NC(=O)COc3ccc(Cl)cc3)cc12`, the IC50 is 146 nM in data set [1] and 251 nM in data set [2].
For the compound `Cc1nc(N2CCN(C(=O)C(C)C)CC2)nc2ccc(NC(=O)COc3ccc(Cl)cc3)cc12`, the IC50 was determined as 91 nM in data set [1] and 225 nM in data set [2].
On to `Cc1nc(N2CCN(S(C)(=O)=O)CC2)nc2ccc(NC(=O)COc3ccc(Cl)cc3)cc12`, for which the IC50 in data set [1] and in data set [2] was over 10000 nM in each case.
On to `Cc1nc(N2CCN(C(=O)C3CC3)CC2)nc2ccc(NC(=O)COc3ccc(OC(F)(F)F)cc3)cc12`, for which the IC50 was found to be 30 nM in data set [1] and 49 nM in data set [2]. The remaining at 0.5 h, 10 µM in data set [3] was 59%; in data set [5] it was 43%. Besides, in data set [4] (setting [6]), the solubility was 8 µM (≈ 4.24 µg/mL).
`Cc1nc(N2CCCCC2)nc2ccc(NC(=O)COc3ccc(Cl)cc3)cc12`: the IC50 is 305 nM in data set [1] and 180 nM in data set [2].
`Cc1nc(N2CCC(O)(C3CC3)CC2)nc2ccc(NC(=O)COc3ccc(OC(F)(F)F)cc3)cc12`: the IC50 in data set [1] is 33 nM; in data set [2] it was 101 nM.
